Laboratory results reported in ChEMBL document CHEMBL4706620, “Design, synthesis, biological activity evaluation of 3-(4-phenyl-1H-imidazol-2-yl)-1H-pyrazole derivatives as potent JAK 2/3 and aurora A/B kinases multi-targeted inhibitors” (Eur J Med Chem, 2021).
pIC50: −log10 of the molar value. Active and inactive are the calls of the source. No cut-off for these calls is given here.

Tests used:
[1] = target: T1, Tyrosine-protein kinase JAK3 (Homo sapiens, UniProt P52333); assay: Inhibition of JAK3 (unknown origin) incubated for 40 mins in presence of ATP by Kinase-glo luminescence assay
T1 sequence (P52333 whole entry): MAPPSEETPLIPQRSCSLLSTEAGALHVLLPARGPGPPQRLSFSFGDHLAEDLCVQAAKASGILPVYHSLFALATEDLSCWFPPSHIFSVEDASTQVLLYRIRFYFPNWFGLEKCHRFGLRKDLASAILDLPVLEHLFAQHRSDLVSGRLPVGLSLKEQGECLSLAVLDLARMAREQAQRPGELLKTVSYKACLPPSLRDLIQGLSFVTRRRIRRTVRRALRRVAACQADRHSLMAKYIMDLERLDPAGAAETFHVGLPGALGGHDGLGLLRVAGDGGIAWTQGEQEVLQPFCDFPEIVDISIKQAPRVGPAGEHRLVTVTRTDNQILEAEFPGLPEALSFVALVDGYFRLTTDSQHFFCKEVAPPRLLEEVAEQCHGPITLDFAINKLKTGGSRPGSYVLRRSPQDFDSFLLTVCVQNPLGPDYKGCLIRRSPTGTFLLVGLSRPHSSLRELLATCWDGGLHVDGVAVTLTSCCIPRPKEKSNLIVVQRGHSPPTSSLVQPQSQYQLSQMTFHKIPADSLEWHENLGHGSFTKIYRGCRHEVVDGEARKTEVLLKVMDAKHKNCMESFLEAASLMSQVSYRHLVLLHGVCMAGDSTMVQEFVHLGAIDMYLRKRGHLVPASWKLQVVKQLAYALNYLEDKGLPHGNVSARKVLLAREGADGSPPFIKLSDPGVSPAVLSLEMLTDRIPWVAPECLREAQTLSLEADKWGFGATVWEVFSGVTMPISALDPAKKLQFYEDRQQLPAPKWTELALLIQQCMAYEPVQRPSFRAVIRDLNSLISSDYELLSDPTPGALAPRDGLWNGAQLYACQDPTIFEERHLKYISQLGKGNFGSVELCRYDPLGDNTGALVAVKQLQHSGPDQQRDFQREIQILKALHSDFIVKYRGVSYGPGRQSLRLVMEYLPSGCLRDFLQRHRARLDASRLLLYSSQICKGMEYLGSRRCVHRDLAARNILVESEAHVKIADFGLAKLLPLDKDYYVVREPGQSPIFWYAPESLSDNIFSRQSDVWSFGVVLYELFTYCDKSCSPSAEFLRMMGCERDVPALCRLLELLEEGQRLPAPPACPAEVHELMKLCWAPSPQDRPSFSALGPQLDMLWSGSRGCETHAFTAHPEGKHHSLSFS

K562 [2] = assay: Antiproliferative activity against human K562 cells assessed as reduction in cell growth measured after 72 hrs by CCK8 assay; type: functional, cell-based; conditions: K562, 72 h
[3] = Cytotoxicity against HCoEpiC assessed as reduction in cell growth measured after 72 hrs by CCK8 assay; conditions: Homo sapiens
HUVEC = assay: Cytotoxicity against HUVEC assessed as reduction in cell growth measured after 72 hrs by CCK8 assay; type: cell-based; conditions: Homo sapiens
JAK2/JAK3 (Homo sapiens) [4] = target: T2, JAK2/JAK3 (Homo sapiens) (UniProt P52333+O60674); assay: Inhibition of JAK2/3 in human K562 cells assessed as inhibition of STAT5 phosphorylation at 1 to 20 uM measured after 48 hrs by Western blot analysis; type: cell-based; conditions: dose 1-20 µM
T2 sequence (O60674 whole entry, looked up, one chain of several): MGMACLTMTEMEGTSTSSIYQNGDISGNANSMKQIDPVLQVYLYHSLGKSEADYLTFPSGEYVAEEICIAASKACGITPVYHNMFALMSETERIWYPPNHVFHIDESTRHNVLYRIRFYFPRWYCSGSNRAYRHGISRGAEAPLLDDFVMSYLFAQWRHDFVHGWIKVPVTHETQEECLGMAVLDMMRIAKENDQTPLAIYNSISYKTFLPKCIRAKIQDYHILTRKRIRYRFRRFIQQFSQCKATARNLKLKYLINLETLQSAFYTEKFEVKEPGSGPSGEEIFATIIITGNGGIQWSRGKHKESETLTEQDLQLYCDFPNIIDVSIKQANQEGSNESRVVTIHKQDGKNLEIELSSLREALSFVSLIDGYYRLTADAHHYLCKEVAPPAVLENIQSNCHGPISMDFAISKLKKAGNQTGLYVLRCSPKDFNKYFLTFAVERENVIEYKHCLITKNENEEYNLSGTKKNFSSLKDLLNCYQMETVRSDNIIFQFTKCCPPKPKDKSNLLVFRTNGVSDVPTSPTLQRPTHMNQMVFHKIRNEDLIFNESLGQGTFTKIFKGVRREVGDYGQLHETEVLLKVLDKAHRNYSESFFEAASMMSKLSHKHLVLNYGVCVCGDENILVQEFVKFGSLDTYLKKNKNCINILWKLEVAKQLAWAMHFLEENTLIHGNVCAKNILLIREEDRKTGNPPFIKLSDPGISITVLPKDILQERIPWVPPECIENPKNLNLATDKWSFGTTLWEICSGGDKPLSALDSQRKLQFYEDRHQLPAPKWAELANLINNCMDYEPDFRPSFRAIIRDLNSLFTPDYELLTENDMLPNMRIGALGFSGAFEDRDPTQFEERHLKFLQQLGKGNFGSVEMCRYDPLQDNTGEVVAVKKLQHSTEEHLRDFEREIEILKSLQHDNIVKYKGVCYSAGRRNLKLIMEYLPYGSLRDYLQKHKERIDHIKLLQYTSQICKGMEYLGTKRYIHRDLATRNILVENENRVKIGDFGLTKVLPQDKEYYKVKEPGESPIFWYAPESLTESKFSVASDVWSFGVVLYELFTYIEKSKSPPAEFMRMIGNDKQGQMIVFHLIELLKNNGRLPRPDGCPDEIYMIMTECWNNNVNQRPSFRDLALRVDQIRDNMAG
Procedure, shortened: (§1)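 K562 or HCT116 cells treated 48 h at 1, 10 and 20 µM alongside untreated control; lysed in cold RIPA, protein by BCA, SDS-PAGE, nitrocellulose transfer, 5% milk block, primary antibody overnight at 4 °C, secondary 1 h; p-Aurora A, p-Aurora B, p-STAT3, p-STAT5 probed with GAPDH loading control.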

JAK2/JAK3 (Homo sapiens) [5] = target: T2, JAK2/JAK3 (Homo sapiens); assay: Inhibition of JAK2/3 in human HCT116 cells assessed as inhibition of STAT3 phosphorylation at 1 to 20 uM measured after 48 hrs by Western blot analysis; type: cell-based; conditions: HCT-116, dose 1-20 µM; procedure, shortened: as §1
JAK2/JAK3 (Homo sapiens) [6] = target: T2, JAK2/JAK3 (Homo sapiens); assay: Inhibition of JAK2/3 in human HCT116 cells assessed as inhibition of STAT5 phosphorylation at 1 to 20 uM measured after 48 hrs by Western blot analysis; type: cell-based; conditions: HCT-116, dose 1-20 µM; procedure, shortened: as §1
[7] = target: T3, Aurora kinase A (Homo sapiens) (UniProt O14965); assay: Inhibition of Aurora A phosphorylation in human HCT116 cells incubated for 48 hrs by Western blot analysis; type: cell-based; conditions: HCT-116, dose 1-20 µM; procedure, shortened: as §1
T3 sequence (whole entry): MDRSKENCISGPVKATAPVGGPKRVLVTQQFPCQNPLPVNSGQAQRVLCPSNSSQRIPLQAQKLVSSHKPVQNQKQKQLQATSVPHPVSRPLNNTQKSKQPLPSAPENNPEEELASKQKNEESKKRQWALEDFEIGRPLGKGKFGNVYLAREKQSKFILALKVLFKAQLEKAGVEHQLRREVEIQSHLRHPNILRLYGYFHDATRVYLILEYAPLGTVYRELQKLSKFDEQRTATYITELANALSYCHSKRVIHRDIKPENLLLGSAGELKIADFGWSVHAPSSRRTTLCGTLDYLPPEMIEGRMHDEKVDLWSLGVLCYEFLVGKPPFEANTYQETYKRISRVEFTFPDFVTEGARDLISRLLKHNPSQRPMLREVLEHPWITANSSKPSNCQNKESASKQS

K562 [8] = assay: Cell cycle arrest in human K562 cells assessed as accumulation of diploid cells at G2 phase at 1 uM incubated for 48 hrs by propidium iodide staining based flow cytometric analysis (reference value: 7.73 %); type: functional
K562 [9] = assay: Cell cycle arrest in human K562 cells assessed as accumulation of diploid cells at S phase at 10 uM incubated for 48 hrs by propidium iodide staining based flow cytometric analysis (reference value: 35.94 %); type: functional
K562 [10] = assay: Cell cycle arrest in human K562 cells assessed as accumulation at […] phase at 20 uM incubated for 48 hrs by propidium iodide staining based flow cytometric analysis (reference value: 1.90 %); type: functional
HCT-116 [11] = assay: Cell cycle arrest in human HCT116 cells assessed as accumulation at […] phase at 1 uM incubated for 48 hrs by propidium iodide staining based flow cytometric analysis (reference value: 2.01 %); type: functional
HCT-116 [12] = assay: Cell cycle arrest in human HCT116 cells assessed as accumulation of diploid cells at G2 phase at 10 uM incubated for 48 hrs by propidium iodide staining based flow cytometric analysis (reference value: 10.46 %); type: functional
Homo sapiens = species: Homo sapiens; assay: Selectivity for JAK3 (unknown origin) over Aurora A (unknown origin)
HCT-116 [13] = assay: Cell cycle arrest in human HCT116 cells assessed as accumulation of diploid cells at G2 phase at 20 uM incubated for 48 hrs by propidium iodide staining based flow cytometric analysis (reference value: 10.46 %); type: functional
HCT-116 [14] = assay: Cell cycle arrest in human HCT116 cells assessed as accumulation of diploid cells at S phase at 20 uM incubated for 48 hrs by propidium iodide staining based flow cytometric analysis (reference value: 11.92 %); type: functional

pIC50 [1]: 7.24
pIC50 (K562 [2]): 5.17
inhibition (JAK2/JAK3 (Homo sapiens) [4]): Active
inhibition (JAK2/JAK3 (Homo sapiens) [5]): Active
inhibition (JAK2/JAK3 (Homo sapiens) [6]): Active
inhibition [7]: Dose-dependent effect
Selectivity ratio (Homo sapiens): 20
Structure (SMILES): O=C(Nc1c[nH]nc1-c1nc(-c2ccc(CN3CCOCC3)cc2)c[nH]1)c1cccc(Cl)c1
pIC50 [3]: 4.50
pIC50 (HUVEC): 4.54
Activity (K562 [8]): 8.12%
Activity (K562 [9]): 35.86%
Activity (K562 [10]): 2.06%
Activity (HCT-116 [11]): 2%
Activity (HCT-116 [12]): 16.16%
Activity (HCT-116 [13]): 24.55%
Activity (HCT-116 [14]): 17.92%
